High-throughput results as filed in PubChem.
An excerpt weighted towards active compounds, which were near 3.8% of everything screened.
V-ATPase pH – alters yeast V-ATPase proton transport | S. cerevisiae, pHLuorin cytosolic pH fluorescence | response, % at 10 µM | 350,000 compounds, 0.37% hits | AID 504577; in the data active means response mostly above about 7.3%, no sharp cut-off; inactive means mostly below about 5.4%; further: actives read high
T cell HTS – T cell immune modulation candidate; 2C CD8+ T cell-vesicle binding, flow cytometry; stronger effect = lower value; response (vesicle binding), % at 7 µM; 330,000 compounds, 0.068% hits; AID 2052;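 active means response, share of CD8 T cells binding vesicles, and their 90th percentile fluorescence all below set limits, cut at about 80% in these data, passing the limit was not always enough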;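 further: values below 100% mean blocked vesicle binding to the CD8+ T cells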
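Test system: purified 2C TCR transgenic mouse naive CD8+ T cells. Probe or stimulus: QL9-peptide-loaded Drosophila micro-vesicles bearing Ld, ICAM-1 and B7-1. Incubation: binding step 1.5 h, 37 °C, antibody labelling 20 min, ice. Measured by: flow cytometry of vesicle-bound cells.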
MPTP inh – inhibitors of mitochondrial permeability transition pore | isolated mouse mitochondria, Ca2+ swelling absorbance, 30 min | inhibition, % at 10 µM | 360,000 compounds, 1.4% hits | AID 602449;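 active means inhibition of 50% or more, scaled per plate between neutral and stimulator controls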;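 further: 0% = DMSO wells given calcium and 100% = 1 mM EGTA wells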
Granule exo inh – lytic granule exocytosis inhibition. AID 651702. inhibition, % at 10 µM. 360,000 compounds, 0.66% hits. TALL-104 LAMP-1 surface exposure, flow cytometry; cells stimulated with thapsigargin and PMA;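 active means inhibition above about 55%, limit read from the data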
rCAG RNA binder – binds r(CAG) RNA repeats. 370,000 compounds, 1.3% hits. inhibition, % at 3 µM. r(CAG) RNA repeat, TO-PRO-1 dye displacement fluorescence;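 active means inhibition above the plate cutoff, the mean of all test compounds on that plate plus 3 SD, cut at about 35% in these data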;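 further: 0% = DMSO alone and 100% = 100 µM mitoxantrone as full dye displacement; higher means more dye released from RNA so lower well fluorescence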
B2AR ag – human beta-2 adrenergic receptor agonism by FAP | response, % (concentration not given with the values) | Am2.2-beta2AR cells, FAP receptor internalization, flow cytometry | 340,000 compounds, 0.43% hits | AID 504454 | P07550;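 active means response above a set limit, near 3 SD of response in nonfluorescent compounds, cut at about 42% in these data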
Target sequence (P07550 whole entry, looked up): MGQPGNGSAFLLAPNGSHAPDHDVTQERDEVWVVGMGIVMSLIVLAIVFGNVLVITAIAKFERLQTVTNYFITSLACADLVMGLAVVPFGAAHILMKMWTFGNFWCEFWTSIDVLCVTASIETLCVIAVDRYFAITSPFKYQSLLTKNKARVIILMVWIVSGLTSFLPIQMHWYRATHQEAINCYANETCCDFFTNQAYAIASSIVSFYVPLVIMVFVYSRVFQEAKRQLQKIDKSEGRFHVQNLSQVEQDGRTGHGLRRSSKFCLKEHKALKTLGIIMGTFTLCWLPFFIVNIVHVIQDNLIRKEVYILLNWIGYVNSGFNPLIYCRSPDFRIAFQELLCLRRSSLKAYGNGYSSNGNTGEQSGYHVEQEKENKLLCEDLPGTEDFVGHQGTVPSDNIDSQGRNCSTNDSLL
rCAG bind conf – r(CAG) RNA repeat binding, confirmation. TO-PRO-1 dye displacement fluorescence. 4,300 compounds, 70% hits. inhibition, % at 3 µM. shares compounds with rCAG RNA binder;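 active means inhibition above a per-plate cutoff, the mean inhibition of sample wells plus 3 SD, cut at about 35% in these data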;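 further: loss of TO-PRO-1 fluorescence as compound displaces dye from 1x1 AA loop RNA; 0% = DMSO only wells and 100% = 100 µM mitoxantrone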
DNA CAG counter – disrupts DNA CAG TO-PRO-1 complex, flagging rCAG hits; AID 652068; inhibition, % at 3 µM; d(CAG) DNA oligo TO-PRO-1 dye displacement, fluorescence; shares compounds with rCAG RNA binder; 4,300 compounds, 94% hits;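 active means inhibition above its plate's cutoff, the mean test-well inhibition plus 3 SD, cut at about 4.8% in these data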;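 further: 0% = DNA dye mix with DMSO and 100% = 100 µM mitoxantrone; hits displace the dye from DNA and so lower well fluorescence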
DNA CAG DR – counter-screen for rCAG binders: inhibitors of DNA CAG TO-PRO-1 complex | shares compounds with rCAG RNA binder | IC50, µM | DNA CAG/GTC duplex TO-PRO-1 dye displacement fluorescence | 250 compounds, 20% hits; in the data active means IC50 below about 10 µM
Starred values were filed as active, the others as inactive; i = inactive; / = not tested or not shown.

SMILES	V-ATPase pH	T cell HTS	MPTP inh	Granule exo inh	rCAG RNA binder	B2AR ag	rCAG bind conf	DNA CAG counter	others
COc1ccc(Cc2nnc(SCC(=O)Nc3cc(Cl)ccc3C)[nH]c2=O)cc1	0	286	1	14	45*	-2	36*	8.2*
CCCCC[C@@H]1C=C(C(=O)O)[C@H](c2cccc(C)c2)N1S(=O)(=O)c1ccc(C)cc1	3	0	2	0	67*	-2	50*	16*
COC(=O)c1cc2c(c3c4ccccc4n(S(C)(=O)=O)c13)C(=O)N(Cc1ccccc1)C2	/	/	/	/	14	/	/	/
Cc1cccc(NC(=O)C2CCCN2S(=O)(=O)c2cccnc2)c1C (stereo not drawn)	/	/	/	/	0	/	/	/
S=c1[nH]nc(COc2ccccc2)n1/N=C/c1ccccc1Br	-2	585	0	-1	38*	6	38*	8.4*
O=c1ncn(-c2cccc([N+](=O)[O-])c2)c2ccccc12	-1	i	0	-8	7	4	/	/
O=S1(=O)c2ccc(Br)cc2OC[C@@H](c2ccccc2)N1Cc1cn(CCC2OCCCO2)nn1	/	/	/	/	6	/	/	/
COc1ccc([C@@H]2CC=C(C(=O)O)[C@H](c3ccc(Cl)cc3)N2S(=O)(=O)c2ccc(C)cc2)cc1OC	-3	295	-1	-7	57*	0	34	9.3*
CCCCCOC(=O)Nc1ccc(S(=O)(=O)Nc2cccc([N+](=O)[O-])c2)cc1	-3	244	10	2	48*	2	45*	10*
C=CCN1[C@H](Cc2ccccc2)COc2cc(N3CCSCC3)ccc2S1(=O)=O	/	/	/	/	4	/	/	/
O=C1/C(=C\c2ccco2)SC(=S)N1C1CCCCC1	/	113	/	/	/	/	/	/
CC1=C(c2ccccc2)[N+](=O)C2(CCCC2)N1[O-]	0	333	0	0	-2	14	/	/
O=C(Nc1sc2c(c1C(=O)O)CCCCC2)c1cccs1	-1	122	0	0	36*	3	19	4.7*
Cc1occc1-c1nnc(SCC(=O)Nc2ccccn2)n1-c1ccccc1	/	/	/	/	1	/	/	/
COc1cc(CNc2ccc(O)cc2)cc(Br)c1OCc1ccccc1F	-4	i	5	4	/	10	/	/
CCCn1cc(C(=O)Nc2ccc(Oc3cccnc3)cc2)c2ccccc21	/	/	/	/	8	/	/	/
Cc1ccc(C(=O)Nc2nc(=O)n(C(=O)c3ccccc3Cl)s2)cc1	-4	/	-1	4	48*	-9	63*	17*
COc1cc(/C=C(\C#N)C(=O)NCC2CCCO2)ccc1OCCC(C)C (stereo not drawn)	4	377	2	-9	-7	3	/	/
COc1ccc(/C=N\NC(=O)CN2CCN(Cc3ccccc3)CC2)cc1OCc1ccccc1	/	/	/	/	2	/	/	/
O=C(Nc1ccc(C(=O)O)cc1)/C(=C\C=C\c1ccccc1)NC(=O)c1cccc(Br)c1	1	192	1	-3	78*	8	80*	52*
O=C(O)c1cc([N+](=O)[O-])ccc1NCCCc1ccccc1	2	216	-3	8	37*	-3	31	6.5*
CC(=O)Nc1ccc(S(=O)(=O)CC(=O)CS(=O)(=O)c2ccc(NC(C)=O)cc2)cc1	0	/	0	2	39*	/	8	4
Nc1nc(-c2cc(O)ccc2[N+](=O)[O-])cc(-c2ccccc2)c1[N+](=O)[O-]	0	263	1	1	57*	23	44*	24*
O=C(O)CN1C(=O)/C(=C\c2ccccc2OCc2ccc(F)cc2)SC1=S	-2	265	4	-5	84*	-2	72*	31*	DNA CAG DR=i
C=CCN1C(=O)[C@@H](CC(=O)NCC2CCCCC2)[C@]2(C(=O)OCC)CCCCC/C=C/12	/	/	/	/	1	/	/	/
SMILES	V-ATPase pH	T cell HTS	MPTP inh	Granule exo inh	rCAG RNA binder	B2AR ag	rCAG bind conf	DNA CAG counter	others
CCOc1ccc(C2C(C(=O)c3ccc(C)o3)=C(O)C(=O)N2c2nc(C)c(C(=O)OC)s2)cc1 (stereo not drawn)	-4	201	3	0	24	14	/	/
COc1ccc(C(=O)c2ccc(-c3ccc(OC)cc3)nc2)cc1	0	/	1	-7	-3	6	/	/
CC1CC(C)CN(C(=O)c2cccc(S(=O)(=O)Nc3cc(C(F)(F)F)ccc3Cl)c2)C1 (stereo not drawn)	/	194	48	0	71*	4	66*	27*
Cc1ccc(C)c(S(=O)(=O)/N=C2\C=C(NS(=O)(=O)c3ccccc3)C(=O)c3ccccc32)c1	-1	182	15	30	67*	40	90*	69*
Cc1cc(NS(=O)(=O)c2ccc(Nc3nc(-c4ccc(C)c(C)c4)cs3)cc2)no1	-1	624	-28	1	88*	13	84*	55*
O=C1N/C(=N/S(=O)(=O)Cc2ccccc2)S/C1=C/c1ccc2c(c1)OCO2	0	181	5	9	66*	5	56*	19*
O=S1(=O)c2c(NCc3ccco3)cccc2Oc2ccccc2CN1Cc1cn(Cc2ccccc2C(F)(F)F)nn1	/	/	/	/	14	/	/	/
COc1cc(C=Nn2c(-c3ccccc3F)n[nH]c2=S)ccc1OCc1ccccc1	/	/	/	/	53*	/	48*	12*
COc1cc(/C=C2/SC(=NCc3ccccc3)N(Cc3ccccc3)C2=O)ccc1O	0	440	-4	3	38*	6	42*	23*
O=C(NCCc1ccccc1Cl)[C@@H]1CCCN1C(=O)[C@H](Cc1cccnc1)NC(=O)N1CCOCC1	/	/	/	/	-1	/	/	/
CC(C)Cn1c(=O)c2sccc2n2c(CCCC(=O)NC3CCN(Cc4ccccc4)CC3)nnc12	-4	263	-2	-1	-7	-16	/	/
CC[C@H]1C=C[C@@H](C(=O)NS(=O)(=O)c2ccc(C)cc2)N(C(C)=O)C1	/	/	/	/	5	/	/	/
CC1CCC(C(C)C)C(OCC(O)CNC(C)(C)C)C1 (stereo not drawn)	1	352	1	2	5	-6	/	/
COc1ccc(C(=O)NNC(=O)C(=O)/C=C(\O)c2ccc(C)cc2)cc1	1	224	2	-2	47*	8	25	11*
O=C(Nc1ccc(S(=O)(=O)Nc2cnc3ccccc3n2)cc1)c1ccc(Cl)cc1Cl	0	138	17	8	66*	7	48*	15*
Cc1ccnc(NS(=O)(=O)c2ccc(NC(=O)c3cc(-c4ccc(Br)cc4)nc4ccccc34)cc2)n1	2	250	3	11	39*	-1	72*	33*	DNA CAG DR=i
